ChEMBL document CHEMBL2424551, “Synthesis, in vitro evaluation and molecular modelling of naphthalimide analogue as anticancer agents” (2013)
Active and inactive are the calls of the source. No cut-off for these calls is given here.

Key:
DNA [1] = assay: Binding affinity to calf thymus DNA assessed as DNA intercalation at 50 uM by fluorescence spectrophotometry; assay type: nucleic-acid assay; details: Bos taurus
In short: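 Fluorescence titration: increasing ct-DNA added to compound in phosphate buffer (pH 7.0); decrease in emission band at 500 nm monitored; binding constant derived from titration data by Benesi–Hildebrand method.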

DNA [2] = assay: Binding affinity to calf thymus DNA assessed as change in melting temperature by thermal denaturation assay; assay type: nucleic-acid assay; details: Bos taurus
DNA [3] = assay: Binding affinity to calf thymus DNA assessed as DNA intercalation at 50 uM by UV-visible spectrophotometry; assay type: nucleic-acid assay; details: Bos taurus
In short: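 ct-DNA titrated (4–100 µM) into phosphate-buffered solution (pH 7.0) of compound at 50 µM; absorption spectra recorded by UV–visible spectrophotometry, tracking band shift and hypochromism.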

HCC 2998 = assay: Growth inhibition of human HCC2998 cells at 10 uM after 48 hrs by SRB assay; assay type: functional
In short: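 Cells grown in RPMI 1640 with 5% FBS and 2 mM L-glutamine, plated at 5000–40,000 cells/well by doubling time and preincubated 24 h (37 °C, 5% CO2); a time-zero plate is TCA-fixed. Single dose added, then 48 h incubation. Fixed with cold TCA, stained with 0.4% SRB, dye solubilized in 10 mM Tris base, absorbance at 515 nm; percent growth vs time-zero and untreated control.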

| SMILES | Activity (DNA [1]) | ΔTm (DNA [2]) [°C] | Activity (DNA [3]) | growth inhibition (GI) (HCC 2998) |
| --- | --- | --- | --- | --- |
| Nc1ccc(Sc2ccc3c4c2cccc4c(=O)n2c4ccccc4nc32)cc1 | Active | 8.2 | Active |  |
| O=c1[nH]cc(F)c(=O)[nH]1 [FLUOROURACIL] |  |  |  | Active |
